From ChEMBL document CHEMBL1153859, “Analogs of JHU75528, a PET ligand for imaging of cerebral cannabinoid receptors (CB1): development of ligands with optimized lipophilicity and binding affinity” (Eur J Med Chem, 2009)
pKi: −log10 of the molar value. Calls of active or inactive are those of the source. The calls are words filed in the database; no cut-off is given here.

Key:
Cannabinoid receptor 1 [1] = biological target: T1, Cannabinoid receptor 1 (Homo sapiens, UniProt P21554); test: biochemical; type: cell-based, HEK293
[2] = Octanol-phosphate buffer partition coefficient, log D at pH 7.4 by shake-flask method; type: physicochemical
Outline: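 Octanol/phosphate buffer (pH 7.4) partition by conventional shake-flask; logD7.4 reported as mean ± S.D. of independent assays.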

Cannabinoid receptor 1 [3] = biological target: T1, Cannabinoid receptor 1; test: Binding affinity to human CB1 receptor assessed as binding potential
[4] = biological target: Cannabinoid receptor 1 (Mus musculus) (UniProt P47746); test: Antagonist activity at CB1 receptor in C57/BL6 mouse striatum assessed as blockade of WIN-55212-2 induced inhibition of glutamate release at 3 uM by electrophysiology; type: functional, tissue-based
[5] = test system: Cannabinoid receptor 1 (Macaca mulatta); test: Binding affinity to Rhesus monkey CB1 receptor assessed as binding potential; conditions: tested as the 11C-labelled form
Mus musculus [6] = test: Binding affinity to CB1 receptor in CD1 mouse brainstem at 200 uCi, iv after 60 mins in presence of rimonabant; type: functional, organism-based; conditions: tested as the 11C-labelled form
Outline: (§1)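 Controls got vehicle. 15 min later [11C] tracer (~7.4 MBq, ~200 μCi; ~300 GBq/μmol) was given i.v.; n=3 per group. Brains were harvested at 60 min and regions dissected on ice, then γ-counted against injectate standards as %ID/g tissue. Single-factor ANOVA, p ≤ 0.05.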

Mus musculus [7] = test: Binding affinity to CB1 receptor in CD1 mouse hippocampus at 200 uCi, iv after 60 mins in presence of rimonabant; type: functional, organism-based; conditions: tested as the 11C-labelled form
Outline: as §1

T1 sequence (P21554 whole entry): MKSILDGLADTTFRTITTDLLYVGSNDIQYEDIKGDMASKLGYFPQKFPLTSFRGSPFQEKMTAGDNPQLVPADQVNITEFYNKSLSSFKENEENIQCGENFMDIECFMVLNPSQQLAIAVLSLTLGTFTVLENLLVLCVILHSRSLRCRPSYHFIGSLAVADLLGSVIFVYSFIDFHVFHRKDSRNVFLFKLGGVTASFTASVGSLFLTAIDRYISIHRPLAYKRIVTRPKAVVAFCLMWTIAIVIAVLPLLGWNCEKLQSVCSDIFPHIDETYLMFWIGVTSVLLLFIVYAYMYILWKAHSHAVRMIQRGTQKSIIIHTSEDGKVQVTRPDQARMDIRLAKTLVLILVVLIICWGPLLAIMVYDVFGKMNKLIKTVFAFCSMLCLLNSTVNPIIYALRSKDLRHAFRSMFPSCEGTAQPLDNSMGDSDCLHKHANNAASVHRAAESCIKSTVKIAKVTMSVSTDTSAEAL
Sequence of Cannabinoid receptor 1 (Mus musculus) (P47746 whole entry): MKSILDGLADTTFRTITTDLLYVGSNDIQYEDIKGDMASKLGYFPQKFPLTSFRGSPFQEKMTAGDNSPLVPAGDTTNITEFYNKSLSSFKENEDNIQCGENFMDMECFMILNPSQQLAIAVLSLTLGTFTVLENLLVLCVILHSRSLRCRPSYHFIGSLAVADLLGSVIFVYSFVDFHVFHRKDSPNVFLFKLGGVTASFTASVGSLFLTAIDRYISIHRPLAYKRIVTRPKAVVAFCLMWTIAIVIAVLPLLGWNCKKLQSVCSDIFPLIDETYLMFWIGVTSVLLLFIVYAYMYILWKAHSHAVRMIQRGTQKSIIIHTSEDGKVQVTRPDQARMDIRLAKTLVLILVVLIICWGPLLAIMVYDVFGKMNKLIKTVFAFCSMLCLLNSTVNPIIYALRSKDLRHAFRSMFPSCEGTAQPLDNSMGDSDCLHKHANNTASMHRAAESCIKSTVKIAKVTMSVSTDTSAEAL

With `N#Cc1c(C(=O)NN2CCOCC2)nn(-c2ccc(Cl)cc2Cl)c1-c1ccc(Br)cc1` the pKi (Cannabinoid receptor 1 [1]) was under 6.00 and the logD [2] was 3.1.

In the case of `Cc1c(C(=O)NN2CCOCC2)nn(-c2ccc(Cl)cc2Cl)c1-c1ccc(I)cc1`, the Activity (Cannabinoid receptor 1 [3]; tested as the 123I-labelled form) was 0.21 and the Activity (Cannabinoid receptor 1 [3]; tested as the 124I-labelled form) was 0.37.

For `N#Cc1c(C(=O)NN2CCCCC2)nn(-c2ccc(Cl)cc2Cl)c1-c1ccc(Cl)cc1`, the pKi (Cannabinoid receptor 1 [1]) was 7.62 and the logD [2] was 3.5.

Compound `N#Cc1c(C(=O)NN2CCOCC2)nn(-c2ccc(Cl)cc2Cl)c1-c1ccc(I)cc1` has a pKi (Cannabinoid receptor 1 [1]) of 6.88 and a logD [2] of 3.2.

Compound `CCCCCCC(C)(C)c1cc(O)c2c(c1)OC(C)(C)[C@@H]1CC=C(CO)C[C@@H]21` has a pKi (Cannabinoid receptor 1 [1]) of 8.82.

In the case of `N#Cc1c(C(=O)NN2CCCCC2)nn(-c2ccc(Cl)cc2Cl)c1-c1ccc(I)cc1`, the pKi (Cannabinoid receptor 1 [1]) was 7.48 and the logD [2] was 3.9.

For `COc1ccc(-c2c(C#N)c(C(=O)NN3CCCCC3)nn2-c2ccc(F)cc2Br)cc1`, the pKi (Cannabinoid receptor 1 [1]) was 7.49 and the logD [2] was 2.9.

With `N#Cc1c(C(=O)NN2CCCCC2)nn(-c2ccc(Cl)cc2Cl)c1-c1ccc(Br)cc1` the pKi (Cannabinoid receptor 1 [1]) was 7.85 and the logD [2] was 3.7.

`COc1ccc(-c2c(C#N)c(C(=O)NN3CCCCC3)nn2-c2ccc(F)cc2Cl)cc1` gave a pKi (Cannabinoid receptor 1 [1]) of 7.89 and a logD [2] of 2.8.

With `COc1ccc(-c2c(C(N)=O)c(C(=O)NN3CCCCC3)nn2-c2ccccc2Br)cc1` the pKi (Cannabinoid receptor 1 [1]) was under 5.00 and the logD [2] was 2.5.

`N#Cc1c(C(=O)NN2CCCCC2)nn(-c2ccc(Cl)cc2Cl)c1-c1ccc(OCF)cc1` gave a pKi (Cannabinoid receptor 1 [1]) of 7.99 and a logD [2] of 2.9.

Compound `COc1ccc(-c2c(C#N)c(C(=O)NN3CCCCC3)nn2-c2ccccc2Br)cc1` has a pKi (Cannabinoid receptor 1 [1]) of 8.33 and a logD [2] of 3.4.

With `COc1ccc(-c2c(C#N)c(C(=O)NN3CCCCC3)nn2-c2ccc(Cl)cc2Cl)cc1` [JHU-75528] the Activity [4] was “Active”, the pKi (Cannabinoid receptor 1 [1]) was 7.96 and the Activity [5] was 0.6.

With `COc1ccc(-c2c(C#N)c(C(=O)NN3CCCC3)nn2-c2ccc(Cl)cc2Cl)cc1` the pKi (Cannabinoid receptor 1 [1]) was 8.70, the Activity (Mus musculus [6]) was “Active” and the Activity (Mus musculus [7]) was “inactive”.
